From ChEMBL document CHEMBL4177755, “Combating Drug-Resistant Fungi with Novel Imperfectly Amphipathic Palindromic Peptides” (J Med Chem, 2018)

Key:
[1] = system: Escherichia coli; test: Antibacterial activity against Escherichia coli ATCC 25922 after 18 hrs in presence of FeCl3 by broth dilution method; type: functional; conditions: ATCC 25922, 18 h
[2] = system: Escherichia coli; test: Antibacterial activity against Escherichia coli ATCC 25922 after 18 hrs in presence of CaCl2 by broth dilution method; type: functional; conditions: ATCC 25922, 18 h
[3] = system: Escherichia coli; test: Antibacterial activity against Escherichia coli ATCC 25922 after 18 hrs in presence of KCl by broth dilution method; type: functional; conditions: ATCC 25922, 18 h
[4] = system: Candida albicans; test: Antifungal activity against Candida albicans cgmcc 2.2086 in presence of NH4Cl by broth dilution method; type: functional
[5] = system: Candida albicans; test: Fungicidal activity against fluconazole-resistant Candida albicans 17546 after 96 hrs; type: functional; conditions: Candida albicans, 17546, 96 h; read-out: MFC99.9
Method in brief: (§1)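 After the 48 h, 28 °C broth microdilution in MOPS-buffered RPMI 1640 (inoculum (0.5−1) × 10^3 CFU/mL), 50 μL from each well was plated on YM agar for a further 48 h at 28 °C. MFC is the lowest concentration killing at least 99.9% of cells. Triplicate, three biological replicates.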

[6] = system: Candida albicans; test: Antifungal activity against fluconazole-resistant Candida albicans 56452 after 48 hrs by broth microdilution method; type: functional; conditions: Candida albicans, 56452, 48 h
Method in brief: (§2)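 Modified CLSI M27-A2 broth microdilution. Yeast at (0.5−1) × 10^3 CFU/mL in MOPS-buffered RPMI 1640 was mixed 1:1 with peptide serially diluted in 0.2% BSA and incubated 48 h at 28 °C. Absorbance was read at 492 nm; MIC is the lowest concentration inhibiting 95% of growth. Triplicate, three biological replicates.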

[7] = Cytotoxicity against HEK293T cells assessed as cell viability at 2 to 64 uM after 24 hrs by MTT assay relative to control; type: cell-based, HEK-293T; conditions: human, read-out: Activity
Method in brief: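 MTT viability assay. RAW264.7 or HEK293T cells at (1.0−2.0) × 10^5 per well were exposed to a peptide concentration series for 24 h at 37 °C in 5% CO2. MTT was then added at 0.5 mg/mL final for 4 h; formazan was dissolved in DMSO and read at 570 nm. Results average three independent trials.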

[8] = system: Candida albicans; test: Fungicidal activity against Candida albicans SP3903 after 96 hrs; type: functional; conditions: SP3903, 96 h, read-out: MFC99.9; method in brief: as §1
[9] = system: Candida albicans; test: Antifungal activity against Candida albicans cgmcc 2.2086 in presence of ZnCl2 by broth dilution method; type: functional
[10] = system: Candida parapsilosis; test: Fungicidal activity against Candida parapsilosis cgmcc 2.3989 after 96 hrs; type: functional; conditions: Lodderomyces parapsilosis, cgmcc 2.3989, 96 h; read-out: MFC99.9
Method in brief: (§3)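 Wells from the 48 h, 28 °C RPMI 1640/MOPS microdilution plates were plated on YM agar and incubated a further 48 h at 28 °C. MFC is the lowest concentration killing at least 99.9% of cells. Run in triplicate with three biological replicates.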

[11] = system: Candida albicans; test: Fungicidal activity against fluconazole-resistant Candida albicans 56452 after 96 hrs; type: functional; conditions: Candida albicans, 56452, 96 h; read-out: MFC99.9; method in brief: as §1
[12] = system: Candida albicans; test: Antifungal activity against Candida albicans 14936 after 48 hrs by broth microdilution method; type: functional; conditions: Candida albicans, 14936, 48 h; method in brief: as §2
[13] = system: Candida albicans; test: Antifungal activity against Candida albicans cgmcc 2.2086 in presence of CaCl2 by broth dilution method; type: functional
[14] = system: Staphylococcus aureus; test: Bactericidal activity against Staphylococcus aureus ATCC 29213; type: functional; conditions: read-out: MBC99.9
Method in brief: (§4)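 Wells from the 24 h, 37 °C MHB microdilution plates (bacteria at a final (0.5−1) × 10^5 CFU/mL; peptide diluted in 0.2% BSA) were plated on agar and incubated overnight. MBC is the lowest concentration killing >99.9% of cells. Each test was reproduced at least 3 times.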

[15] = system: Candida albicans; test: Antifungal activity against Candida albicans isolated from alveolar fluid after 48 hrs by broth microdilution method; type: functional; method in brief: as §2
[16] = system: Candida albicans; test: Fungicidal activity against Candida albicans 14936 after 96 hrs; type: functional; conditions: Candida albicans, 14936, 96 h; read-out: MFC99.9; method in brief: as §1
[17] = system: Escherichia coli; test: Antibacterial activity against Escherichia coli ATCC 25922 after 24 hrs; type: functional; conditions: ATCC 25922, 24 h
Method in brief: (§5)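 Broth microdilution. Mid-log bacteria in MHB at a final (0.5−1) × 10^5 CFU/mL were mixed with equal volumes of peptide serially diluted in 0.2% BSA. Plates were incubated 24 h at 37 °C and read at A492. MIC is the lowest concentration inhibiting 95% of growth. Each test was repeated at least 3 times.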

[18] = system: Candida albicans; test: Antifungal activity against Candida albicans cgmcc 2.2086 in presence of NaCl by broth dilution method; type: functional
[19] = system: Salmonella typhimurium; test: Bactericidal activity against Salmonella typhimurium ATCC 14028; type: functional, Salmonella enterica subsp. enterica serovar Typhimurium; conditions: Salmonella enterica, read-out: MBC99.9; method in brief: as §4
[20] = Bactericidal activity against Salmonella pullorum ATCC 7913; type: functional, Salmonella enterica subsp. enterica serovar Pullorum; conditions: Salmonella enterica, read-out: MBC99.9; method in brief: as §4
[21] = system: Candida albicans; test: Fungicidal activity against Candida albicans isolated from alveolar fluid after 96 hrs; type: functional; conditions: read-out: MFC99.9; method in brief: as §1
[22] = system: Candida parapsilosis; test: Antifungal activity against Candida parapsilosis cgmcc 2.3989 after 48 hrs by broth microdilution method; type: functional; conditions: Lodderomyces parapsilosis, cgmcc 2.3989, 48 h
Method in brief: (§6)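 Modified CLSI M27-A2 broth microdilution. Yeast were suspended in MOPS-buffered RPMI 1640 at a final (0.5−1) × 10^3 CFU/mL and mixed 1:1 with peptide serially diluted in 0.2% BSA. Plates were incubated 48 h at 28 °C and read at A492. MIC is the lowest concentration giving 95% inhibition. Run in triplicate with three biological replicates.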

[23] = system: Staphylococcus aureus; test: Antibacterial activity against Staphylococcus aureus ATCC 29213 after 24 hrs; type: functional; conditions: ATCC 29213, 24 h
Method in brief: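 Modified NCCLS broth microdilution. Mid-log bacteria at (0.5−1) × 10^5 CFU/mL in MHB were mixed 1:1 with peptide serially diluted in 0.2% BSA and incubated 24 h at 37 °C. Absorbance was read at 492 nm; MIC is the lowest concentration inhibiting 95% of growth. At least 3 repeats.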

[24] = system: Escherichia coli; test: Antibacterial activity against Escherichia coli ATCC 25922 after 18 hrs in presence of ZnCl2 by broth dilution method; type: functional; conditions: ATCC 25922, 18 h
[25] = system: Candida albicans; test: Fungicidal activity against Candida albicans SP3931 after 96 hrs; type: functional; conditions: SP3931, 96 h, read-out: MFC99.9; method in brief: as §1
[26] = system: Candida albicans; test: Fungicidal activity against Candida albicans SP3902 after 96 hrs; type: functional; conditions: SP3902, 96 h, read-out: MFC99.9; method in brief: as §1
[27] = system: Candida tropicalis; test: Fungicidal activity against Candida tropicalis cgmcc 2.1975 after 96 hrs; type: functional; conditions: cgmcc 2.1975, 96 h, read-out: MFC99.9; method in brief: as §3
[28] = system: Candida albicans; test: Fungicidal activity against Candida albicans SP3876 after 96 hrs; type: functional; conditions: SP3876, 96 h, read-out: MFC99.9; method in brief: as §1
[29] = system: Escherichia coli; test: Antibacterial activity against Escherichia coli 1005 after 24 hrs; type: functional; conditions: Escherichia coli, 1005, 24 h; method in brief: as §5
[30] = system: Pichia kudriavzevii; test: Antifungal activity against Candida krusei cgmcc 2.1857 after 48 hrs by broth microdilution method; type: functional; conditions: cgmcc 2.1857, 48 h; method in brief: as §6
[31] = system: Candida tropicalis; test: Antifungal activity against Candida tropicalis cgmcc 2.1975 after 48 hrs by broth microdilution method; type: functional; conditions: cgmcc 2.1975, 48 h; method in brief: as §6
[32] = system: Candida albicans; test: Fungicidal activity against fluconazole-resistant Candida albicans 56214 after 96 hrs; type: functional; conditions: Candida albicans, 56214, 96 h; read-out: MFC99.9; method in brief: as §1

H-RIIRRIRRIIR-NH2
MIC [1]: 16 µM | MIC [2]: 32 µM | MIC [3]: 16 µM | MIC [4]: 16 µM | MFC [5]: 16 µM | MIC95 [6]: 8 µM | viability at 24 h, up to 64 µM [7]: 70 to 80% | MFC [8]: 4 µM | MIC [9]: 64 µM | MFC [10]: > 64 µM | MFC [11]: 8 µM | MIC95 [12]: 8 µM | MIC [13]: 64 µM | MBC [14]: > 64 µM | MIC95 [15]: 16 µM | MFC [16]: 8 µM | MIC95 [17]: 16 µM | MIC [18]: 64 µM | MBC [19]: 32 µM | MBC [20]: 64 µM | MFC [21]: 32 µM | MIC95 [22]: > 64 µM | MIC95 [23]: 64 µM | MIC [24]: 16 µM | MFC [25]: 32 µM | MFC [26]: 16 µM | MFC [27]: 2 µM | MFC [28]: 16 µM | MIC95 [29]: 8 µM | MIC95 [30]: 4 µM | MIC95 [31]: 1 µM | MFC [32]: 16 µM

H-RIRIIIRIR-NH2
MIC [1]: 8 µM | MIC [2]: 16 µM | MIC [3]: 8 µM | MIC [4]: 4 µM | MFC [5]: 2 µM | MIC95 [6]: 4 µM | viability at 24 h, up to 64 µM [7]: 70 to 80% | MFC [8]: 8 µM | MIC [9]: 4 µM | MFC [10]: 16 µM | MFC [11]: 4 µM | MIC95 [12]: 2 µM | MIC [13]: 32 µM | MBC [14]: 8 µM | MIC95 [15]: 4 µM | MFC [16]: 2 µM | MIC95 [17]: 8 µM | MIC [18]: 16 µM | MBC [19]: 8 µM | MBC [20]: 16 µM | MFC [21]: 8 µM | MIC95 [22]: 8 µM | MIC95 [23]: 4 µM | MIC [24]: 8 µM | MFC [25]: 8 µM | MFC [26]: 2 µM | MFC [27]: 4 µM | MFC [28]: 1 µM | MIC95 [29]: 4 µM | MIC95 [30]: 2 µM | MIC95 [31]: 2 µM | MFC [32]: 4 µM
